Columns and labels:
Salmonella typhimurium [1] = assay: Antibacterial activity against Salmonella typhimurium ATCC 14028 measured after 24 hrs; format: functional, Salmonella enterica subsp. enterica serovar Typhimurium; conditions: Salmonella enterica, ATCC 14028, 24 h
In short: (§1)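 Broth microdilution adapted from NCCLS. Mid-log bacteria were diluted in MHB to a final (0.5–1) × 10^5 CFU mL−1. Peptides were serially diluted in 0.2% BSA and mixed with an equal volume of cells. After 24 h at 37 °C, MIC was read at A492 as the lowest concentration inhibiting 95% of growth. At least three independent experiments, each with three technical replicates.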

[2] = system: Staphylococcus epidermidis; assay: Bactericidal activity against Staphylococcus epidermidis ATCC 12228 incubated for 24 hrs followed by replating on agar plate and measured after overnight incubation; format: functional; conditions: ATCC 12228, 24 h, read-out: MBC>99.9
In short: (§2)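 Mid-log bacteria diluted in MHB to (0.5–1) × 10^5 CFU/mL and mixed 1:1 with peptide serially diluted in 0.2% BSA. After 24 h at 37 °C, 50 μL of each mixture was plated on agar and incubated overnight. MBC taken as the lowest concentration killing >99.9% of cells. At least three independent experiments, each with three technical replicates.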

Escherichia coli [3] = assay: Antibacterial activity against Escherichia coli ATCC 25922 measured after 18 to 24 hrs in presence of FeCl3; format: functional
Staphylococcus aureus [4] = assay: Antibacterial activity against Staphylococcus aureus ATCC 29213 measured after 18 to 24 hrs in presence of CaCl2; format: functional
Salmonella typhimurium [5] = assay: Antibacterial activity against Salmonella typhimurium C7731 measured after 24 hrs; format: functional, Salmonella enterica subsp. enterica serovar Typhimurium; conditions: Salmonella enterica, C7731, 24 h; in short: as §1
Candida albicans [6] = assay: Antifungal activity against Candida albicans cgmcc2.2086 measured after 48 hrs in presence of CaCl by broth microdilution method; format: functional; conditions: cgmcc2.2086, 48 h
Candida albicans [7] = assay: Antifungal activity against Candida albicans cgmcc2.2086 measured after 48 hrs in presence of NH4Cl by broth microdilution method; format: functional; conditions: cgmcc2.2086, 48 h
Escherichia coli [8] = assay: Antibacterial activity against Escherichia coli ATCC 25922 measured after 18 to 24 hrs in presence of KCl; format: functional
Staphylococcus aureus [9] = assay: Bactericidal activity against Staphylococcus aureus ATCC 25923 incubated for 24 hrs followed by replating on agar plate and measured after overnight incubation; format: functional; conditions: ATCC 25923, 24 h, read-out: MBC>99.9
In short: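 After the 24 h, 37 °C MHB microdilution MIC assay, 50 μL from each well was plated on agar and incubated overnight. MBC taken as lowest peptide concentration killing >99.9% of cells. At least three independent experiments, each with three technical replicates.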

Escherichia coli [10] = assay: Bactericidal activity against Escherichia coli 078 incubated for 24 hrs followed by replating on agar plate and measured after overnight incubation; format: functional; conditions: Escherichia coli, 078, 24 h; read-out: MBC>99.9
In short: (§3)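 After the 24 h, 37 °C MHB microdilution (0.5–1 × 10^5 CFU mL−1 inoculum, peptides diluted in 0.2% BSA), 50 μL from each well was plated on agar and incubated overnight. MBC was taken as the lowest concentration killing >99.9% of cells. Three or more independent experiments, each with triplicate technical replicates.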

[11] = Therapeutic index, ratio of MHC10 for hemolytic activity in human RBC to MIC95 against Staphylococcus epidermidis ATCC 12228; format: toxicity; conditions: human red blood cells (erythrocytes), read-out: TI
In short: (§4)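 Therapeutic index = MHC divided by MIC. MHC is the lowest concentration giving >10% lysis of human RBC (1 h, 37 °C, 1-128 µM, A576). MIC is 95% growth inhibition by broth microdilution: bacteria in MHB 24 h at 37 °C; Candida in MOPS-buffered RPMI 1640 at (0.5–1) × 10^3 CFU mL−1, 48 h at 28 °C.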

Escherichia coli [12] = assay: Bactericidal activity against Escherichia coli ATCC 25922 incubated for 24 hrs followed by replating on agar plate and measured after overnight incubation; format: functional; conditions: ATCC 25922, 24 h, read-out: MBC>99.9; in short: as §3
[13] = Therapeutic index, ratio of MHC10 for hemolytic activity in human RBC to MIC95 against Staphylococcus aureus ATCC 29213; format: toxicity; conditions: human red blood cells (erythrocytes), read-out: TI; in short: as §4
Erythrocyte = assay: Hemolytic activity in human RBC measured after 1 hr; format: ADME, cell-based
In short: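 Fresh healthy-donor human erythrocytes at ~1% (v/v) in PBS pH 7.4, mixed 1:1 with peptide (1–128 µM), 1 h at 37 °C. After centrifugation at 1000×g, supernatant hemoglobin read at 576 nm. Untreated cells set 0% and 0.1% Triton X-100 set 100%. MHC defined as the concentration giving >10% hemolysis. Three or more independent experiments, triplicates.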

Candida albicans [14] = assay: Antifungal activity against Candida albicans cgmcc2.2086 measured after 48 hrs by broth microdilution method; format: functional; conditions: cgmcc2.2086, 48 h
In short: (§5)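 Modified CLSI M27-A2 microdilution. Yeast colonies were diluted in MOPS-buffered RPMI 1640 to a final (0.5–1) × 10^3 CFU mL−1 and mixed with an equal volume of peptide serially diluted in 0.2% BSA. After 48 h at 28 °C, MIC was read at A492 as the lowest concentration inhibiting 95% of growth. At least three independent experiments, each with three technical replicates.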

Escherichia coli [15] = assay: Bactericidal activity against Escherichia coli K99 incubated for 24 hrs followed by replating on agar plate and measured after overnight incubation; format: functional; conditions: K99, 24 h, read-out: MBC>99.9; in short: as §2
Escherichia coli [16] = assay: Antibacterial activity against Escherichia coli UB1005 measured after 24 hrs; format: functional; conditions: UB1005, 24 h; in short: as §1
Staphylococcus aureus [17] = assay: Antibacterial activity against Staphylococcus aureus ATCC 29213 measured after 18 to 24 hrs in presence of FeCl3; format: functional
Salmonella typhimurium [18] = assay: Bactericidal activity against Salmonella typhimurium C7731 incubated for 24 hrs followed by replating on agar plate and measured after overnight incubation; format: functional, Salmonella enterica subsp. enterica serovar Typhimurium; conditions: Salmonella enterica, C7731, 24 h; read-out: MBC>99.9; in short: as §2
Staphylococcus aureus [19] = assay: Antibacterial activity against Staphylococcus aureus ATCC 29213 measured after 18 to 24 hrs in presence of NaCl; format: functional
Candida parapsilosis = assay: Antifungal activity against Candida parapsilosis cgmcc2.3989 measured after 48 hrs by broth microdilution method; format: functional; conditions: Lodderomyces parapsilosis, cgmcc2.3989, 48 h; in short: as §5
Escherichia coli [20] = assay: Antibacterial activity against Escherichia coli K99 measured after 24 hrs; format: functional; conditions: K99, 24 h; in short: as §1
Staphylococcus aureus [21] = assay: Antibacterial activity against methicillin-resistant Staphylococcus aureus ATCC 43300 measured after 24 hrs; format: functional; conditions: ATCC 43300, 24 h
In short: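 Broth microdilution modified from NCCLS. Mid-log bacteria at (0.5–1) × 10^5 CFU mL−1 in MHB, mixed with peptides serially diluted in 0.2% BSA. Incubated 24 h at 37 °C, read at A492. MIC taken as lowest concentration giving 95% growth inhibition. At least three independent experiments, each with three technical replicates.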

Escherichia coli [22] = assay: Antibacterial activity against Escherichia coli ATCC 25922 measured after 18 to 24 hrs in presence of NaCl; format: functional
Escherichia coli [23] = assay: Antibacterial activity against Escherichia coli 078 measured after 24 hrs; format: functional; conditions: Escherichia coli, 078, 24 h; in short: as §1
Candida albicans [24] = assay: Antifungal activity against Candida albicans cgmcc2.2086 measured after 48 hrs in presence of NaCl by broth microdilution method; format: functional; conditions: cgmcc2.2086, 48 h
Candida albicans [25] = assay: Antifungal activity against Candida albicans cgmcc2.2086 measured after 48 hrs in presence of FeCl by broth microdilution method; format: functional; conditions: cgmcc2.2086, 48 h

Substance	MIC95 (Salmonella typhimurium [1]) [µM]	MBC [2] [µM]	MIC95 (Escherichia coli [3]) [µM]	MIC95 (Staphylococcus aureus [4]) [µM]	MIC95 (Salmonella typhimurium [5]) [µM]	MIC95 (Candida albicans [6]) [µM]	MIC95 (Candida albicans [7]) [µM]	MIC95 (Escherichia coli [8]) [µM]	MBC (Staphylococcus aureus [9]) [µM]	MBC (Escherichia coli [10]) [µM]	selectivity ratio [11]	MBC (Escherichia coli [12]) [µM]	selectivity ratio [13]	MHC10 (Erythrocyte) [µM]	MIC95 (Candida albicans [14]) [µM]	MBC (Escherichia coli [15]) [µM]	MIC95 (Escherichia coli [16]) [µM]	MIC95 (Staphylococcus aureus [17]) [µM]	MBC (Salmonella typhimurium [18]) [µM]	MIC95 (Staphylococcus aureus [19]) [µM]	other results
H-AARIILRWFRR-NH2	4	4	2	8	4	32	8	2	8	4	53.8	2	53.8	> 128	8	4	2	4	8	32	MIC95 (Candida parapsilosis): 4 µM; MIC95 (Escherichia coli [20]): 2 µM; MIC95 (Staphylococcus aureus [21]): 8 µM; MIC95 (Escherichia coli [22]): 8 µM; MIC95 (Escherichia coli [23]): 2 µM; MIC95 (Candida albicans [24]): 16 µM; MIC95 (Candida albicans [25]): 8 µM
H-AARIILRARFR-NH2	4	4	4	16	4	64	16	8	8	4	90.5	4	90.5	> 128	16	4	2	4	8	> 128	MIC95 (Candida parapsilosis): 16 µM; MIC95 (Escherichia coli [20]): 2 µM; MIC95 (Staphylococcus aureus [21]): 2 µM; MIC95 (Escherichia coli [22]): 32 µM; MIC95 (Escherichia coli [23]): 4 µM; MIC95 (Candida albicans [24]): 64 µM; MIC95 (Candida albicans [25]): 16 µM
H-AARIILRFRFR-NH2	4	4	16	4	4	64	4	16	4	8	128	8	128	> 128	8	4	4	4	8	32	MIC95 (Candida parapsilosis): 4 µM; MIC95 (Escherichia coli [20]): 2 µM; MIC95 (Staphylococcus aureus [21]): 2 µM; MIC95 (Escherichia coli [22]): 64 µM; MIC95 (Escherichia coli [23]): 4 µM; MIC95 (Candida albicans [24]): 32 µM; MIC95 (Candida albicans [25]): 8 µM

Source: ChEMBL document CHEMBL4350958, “Rational Design of Short Peptide Variants by Using Kunitzin-RE, an Amphibian-Derived Bioactivity Peptide, for Acquired Potent Broad-Spectrum Antimicrobial and Improved Therapeutic Potential of Commensalism Coinfection of Pathogens” (J Med Chem, 2019)
